Source: PubChem BioAssay AID493080 (Broad Institute, 2011)
Where “and” joins values, the source holds several entries; their conditions need not be identical. Equal values may be shown once. Calls of active or inactive are those of the source.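 The calls were made as follows: active = growth inhibition with fitted AC50 no more than ten times the top valid dose; inconclusive = flat fit at 30 to 70% inhibition, or bad fit; inactive = the rest, including rises in signal.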

Tested on: not listed separately
Test: Candida CaCi-2 inhibition with fluconazole present – dry powder retest, set 3, confirmation (AID 493080)
Conditions: C. albicans CaCi-2 + fluconazole, Alamar Blue growth, 48 h; at 1.2 µM (top of the series)
Procedure, shortened: (§1)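 Test system: fluconazole-resistant Candida albicans clinical isolate CaCi-2; Quantity: inoculum A600 0.00015; Buffer or medium: RPMI medium, MOPS-buffered; Probe or stimulus: fluconazole 8 µg/mL; Dosing: pin-transferred compounds; Times: 48 h compound exposure, 37 °C, then Alamar Blue 2 h; Detection: Alamar Blue fluorescence, excitation 544 nm, emission 590 nm; Benchmarks: geldanamycin as positive control.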
In the case of COc1ccc2c(c1)c1nc3n(c(=O)c1n2CC(=O)N1CCC(C)CC1)CCS3, the activity change, negative = inhibition was 15.5% (inactive).

Same assay, conditions: C. albicans CaCi-2 + fluconazole, Alamar Blue growth, 48 h; at 12 µM (top of the series)
With O=C(Cn1c2ccccc2c2nc3n(c(=O)c21)CCCS3)c1ccc(F)cc1 the activity change, negative = inhibition was 3.71% (inactive).
With N#Cc1ccc(C(=O)N2CCN(c3ccccn3)CC2)cc1 the activity change, negative = inhibition was -16.1% (inactive).
For O=C(O)c1nn(Cc2ccc(Cl)cc2)c2ccccc12, the activity change, negative = inhibition was -7.95% (inactive).
With CCOC(=O)c1nn(Cc2ccc(Cl)cc2)c2ccccc12 the activity change, negative = inhibition was 4.97% (inactive).
With COc1ccc2c(c1)c1nc3n(c(=O)c1n2CC(=O)N1CCC(Cc2ccccc2)CC1)CCS3 the activity change, negative = inhibition was -1.27% (inactive).
For O=C(C1CCCCC1)N1CCN(c2ccccn2)CC1, the activity change, negative = inhibition was -20.7% (inactive).
In the case of CC(C)C(=O)N1CCN(c2ccccn2)CC1, the activity change, negative = inhibition was 6.09% (inactive).
With O=C(Cn1c2ccccc2c2nc3n(c(=O)c21)CCS3)NCCc1ccc(Cl)cc1 the activity change, negative = inhibition was -0.805% (inactive).
In the case of O=C(c1ccccc1Cl)N1CCN(c2ccccn2)CC1, the activity change, negative = inhibition was 8.16% (inactive).
For COC(=O)Cn1nc(C)c2ccccc21, the activity change, negative = inhibition was -1.03% (inactive).
With N#Cc1cccc(N2CCN(C(=O)c3ccc(Cl)cc3)CC2)n1 the activity change, negative = inhibition was 0.43% (inactive).
In the case of N#Cc1cccnc1N1CCN(C(=O)c2ccc(Cl)cc2)CC1, the activity change, negative = inhibition was -11.5% (inactive).
With O=C(O)Cn1nc(-c2ccccc2)c2ccccc21 the activity change, negative = inhibition was -8.71% (inactive).
For COC(=O)Cn1c(-c2ccccc2)nc2ccccc21, the activity change, negative = inhibition was -5.95% (inactive).
With O=C(c1cccc(Cl)c1)N1CCN(c2ccccn2)CC1 the activity change, negative = inhibition was 8.07% (inactive).
With CCOC(=O)c1c2ccccc2nn1Cc1ccc(Cl)cc1 the activity change, negative = inhibition was 17.8% (inactive).
In the case of CNC(=O)Cn1nc(-c2ccccc2)c2ccccc21, the activity change, negative = inhibition was 10.1% (inactive).
In the case of O=C(c1ccc(Cl)cc1)N1CCN(c2cccc(C(F)(F)F)n2)CC1, the activity change, negative = inhibition was -1.86% (inactive).
In the case of c1ccc(-c2n[nH]c3ccccc23)cc1, the activity change, negative = inhibition was 24.5% (inactive).
For CCCNC(=O)Cn1nc(-c2ccccc2)c2cc(Cl)ccc21, the activity change, negative = inhibition was 27.1% (inactive).
For O=C(Cn1nc(C(=O)N2CCCCC2)c2ccccc21)N1CCOCC1, the activity change, negative = inhibition was -6.13% (inactive).
For O=C(Cn1nc(-c2ccccc2)c2ccccc21)N1CCc2ccccc2C1, the activity change, negative = inhibition was 3.01% (inactive).
In the case of Cc1cccc(N2CCN(C(=O)c3ccc(Cl)cc3)CC2)n1, the activity change, negative = inhibition was -17.4% (inactive).
With COCCC(=O)N1CCN(c2ccccn2)CC1 the activity change, negative = inhibition was -0.956% (inactive).
For CCCNC(=O)Cn1nc(-c2ccccc2)c2ccccc21, the activity change, negative = inhibition was 26.9% (inactive).
In the case of CCCCC(=O)N1CCN(c2ccccn2)CC1, the activity change, negative = inhibition was -2.66% (inactive).
In the case of O=C(Cn1nc(-c2ccccc2)c2ccccc21)NCc1ccc(Cl)cc1, the activity change, negative = inhibition was -6.29% (inactive).
With O=C(Cn1nc(-c2ccccc2)c2cc(Cl)ccc21)N1CCOCC1 the activity change, negative = inhibition was -1.59% (inactive).

Tested on: C. albicans CaCi-2 + fluconazole, Alamar Blue growth, 48 h
Test: as above
Conditions: not given
Procedure, shortened: as §1
With O=C(c1ccc(F)cc1)N1CCN(c2ccccn2)CC1 the AC50 was > 12 µM (inactive).
In the case of O=C(Cn1c2ccccc2c2nc3n(c(=O)c21)CCS3)N1CCCCC1, the AC50 was 2.08 µM.
In the case of CCN(CC)C(=O)Cn1c2ccccc2c2nc3n(c(=O)c21)CCS3, the AC50 was 1.67 µM and 1.82 µM.
Work on O=c1c2[nH]c3ccc(F)cc3c2nc2n1CCS2 yielded an AC50 of 2.96 µM.
Compound CC1CCN(C(=O)Cn2c3ccc(F)cc3c3nc4n(c(=O)c32)CCCS4)CC1 has an AC50 of 2.09 µM.
Work on COC(=O)Cn1nc(-c2ccccc2)c2ccccc21 yielded an AC50 of 2.11 µM.
COC(=O)Cn1nc(-c2ccccc2)c2cc(Cl)ccc21 showed an AC50 of 8.1 µM.
O=C(Cn1c2ccccc2c2nc3n(c(=O)c21)CCS3)N1CCOCC1 gave an AC50 of 2.66 µM.
CC1CCN(C(=O)Cn2c3ccccc3c3nc4n(c(=O)c32)CCS4)CC1 showed an AC50 of 2.2 µM.
Work on CCN(CC)C(=O)Cn1c2ccc(F)cc2c2nc3n(c(=O)c21)CCS3 yielded an AC50 of 0.685 µM.
For COc1ccnc(N2CCN(C(=O)c3ccc(Cl)cc3)CC2)c1, the AC50 was > 12 µM (inactive).
For O=C(Cn1c2ccc(F)cc2c2nc3n(c(=O)c21)CCS3)N1CCCCCC1, the AC50 was 1.36 µM.
For O=C(c1ccc(Cl)cc1)N1CCN(c2ccc(C(F)(F)F)cn2)CC1, the AC50 was > 12 µM (inactive).
For O=C(Cn1c2ccccc2c2nc3n(c(=O)c21)CCS3)N1CCCC1, the AC50 was 0.837 µM and 2.69 µM.
COC(=O)Cn1nc(-c2ccc(C)cc2)c2ccccc21 showed an AC50 of 8.98 µM.
For O=C(c1ccc(Cl)cc1)N1CCN(c2nc3ccccc3o2)CC1, the AC50 was 12.1 µM.
In the case of O=c1c2[nH]c3ccccc3c2nc2n1CCS2, the AC50 was 8.16 µM.
CC1CCN(C(=O)Cn2c3ccccc3c3nc4n(c(=O)c32)CCCS4)CC1 showed an AC50 of 11 µM.
Compound O=C(c1ccc(Cl)cc1)N1CCN(c2nc3ccccc3s2)CC1 has an AC50 of 4.12 µM.
For O=C(Cn1c2ccc(F)cc2c2nc3n(c(=O)c21)CCS3)N1CCCC1, the AC50 was 0.532 µM.
For O=C(Cn1c2ccc(F)cc2c2nc3n(c(=O)c21)CCS3)N1CCCCC1, the AC50 was 0.384 µM.
